Experimental findings from paper PMC2668958 (Combinatorial chemistry & high throughput screening, 2008) are described below.

In series [1] the target is T1, Glucocerebrosidase (GC) (Homo sapiens, UniProt P04062, R534H).
T1 sequence (P04062 40-536 R534H): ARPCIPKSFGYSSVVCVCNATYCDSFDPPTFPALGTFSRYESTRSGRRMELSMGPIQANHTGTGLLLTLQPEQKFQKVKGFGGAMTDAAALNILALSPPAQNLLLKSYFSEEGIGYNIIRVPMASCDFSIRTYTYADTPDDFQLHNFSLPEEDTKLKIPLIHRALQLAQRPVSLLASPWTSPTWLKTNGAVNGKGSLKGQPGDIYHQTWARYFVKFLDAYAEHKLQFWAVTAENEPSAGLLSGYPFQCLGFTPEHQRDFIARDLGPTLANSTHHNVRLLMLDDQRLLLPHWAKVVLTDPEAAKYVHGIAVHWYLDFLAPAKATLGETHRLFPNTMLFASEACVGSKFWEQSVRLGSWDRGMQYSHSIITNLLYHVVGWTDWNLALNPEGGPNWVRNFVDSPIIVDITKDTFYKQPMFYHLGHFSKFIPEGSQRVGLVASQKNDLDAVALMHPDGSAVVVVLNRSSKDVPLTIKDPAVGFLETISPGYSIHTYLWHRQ
The experiment in a line: Res-β-Glc. In kind it is biochemical.

In series [2] the target is T1, Glucocerebrosidase (GC). The experiment in a line: "blue" GC enzyme kinetic assay, 384-well. The class given is biochemical. Particulars: substrate of "blue" assay, 1.9 nM enzyme. In a few lines:
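384-well format. 1.9 nM GC in pH 5.9 buffer (50 mM citric acid, 176 mM K2HPO4, 0.01% Tween-20, 10 mM sodium taurocholate). Reaction started with 4MU-β-Glc at final 3000–23.4 μM (1:2 series, eight levels), run at RT. Separate plates were stopped with 1 M NaOH/1 M glycine pH 10 at 2, 4, 6, 8, 10 and 12 min and read at 440 nm. Product was quantified from a 4-methylumbelliferone standard curve.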

For series [3], the target named is T1, Glucocerebrosidase (GC). The series is described as follows: 4MU-β-Glc. In kind it is biochemical. The settings on record: read-out: IC50 in the "blue" GC assay; known GC inhibitors; 800 μM 4MU-β-Glc, 1.9 nM enzyme.
The conditions of series [4]: CBE solutions in DMSO left at RT for more than a few hours (data not shown).
Series [5] has as its target T1, Glucocerebrosidase (GC). The series is described as follows: "red" GC enzyme kinetic assay, 384-well. The class given is biochemical. Particulars: substrate of "red" assay, 1.9 nM enzyme. Summed up:
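Kinetics were run in 384-well plates with 1.9 nM GC in pH 5.9 citrate/K2HPO4 buffer containing 0.01% Tween-20 and 10 mM sodium taurocholate. Res-β-Glc was added at final 100, 60, 40, 20, 10, 5 and 2.5 μM at RT, with no stop step. One plate was read continuously for 610 nm emission at 2 min intervals. Product was converted using a resorufin standard curve in assay buffer.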

Where [6] appears, read: varied substrate concentrations.

Consider `O=C(/C=C/c1ccc(O)cc1)c1ccc(O)cc1O` [compound 2, Isoliquiritigenin], for which the half-maximal inhibitory concentration (IC50) at Glucocerebrosidase (GC) [1] worked out at 2.57 µM.
Molecule `CC[N+](CC)(CC)CCOc1cccc(OCC[N+](CC)(CC)CC)c1OCC[N+](CC)(CC)CC` [compound 3, Gallamine triethiodide] returned a half-maximal inhibitory concentration (IC50) against Glucocerebrosidase (GC) [1] of 3.59 µM.
In turn, `O=c1c2ccccc2[se]n1-c1ccccc1` [compound 10, Ebselen] gave an IC50 at Glucocerebrosidase (GC) [1] of 0.63 µM.
Still for that read-out and setting: to `CN[C@@H](C)[C@H](O)c1ccccc1` [compound 1, (-)-Ephedrine hemisulfate] belongs 0.79 µM.
Turning to `Cc1cc(=O)oc2cc(O[C@@H]3O[C@H](CO)[C@@H](O)[C@H](O)[C@H]3O)ccc12` [4MU-β-Glc, 4-methylumbelliferyl β-D-glucopyranoside], the Vmax at Glucocerebrosidase (GC) [2] came out at 1.56 pmol/min. Besides, on Glucocerebrosidase (GC) [2] (setting [6]), the Km came to 768 µM.
With `O[C@H]1[C@H](O)[C@@H](O)[C@@H]2O[C@@H]2[C@@H]1O` [CBE, Conduritol β-epoxide], the IC50 amounted to 13 µM at Glucocerebrosidase (GC) [1] (read-out: IC50 in the "red" GC assay, known GC inhibitors, 30 μM Res-β-Glc, 1.9 nM enzyme) and 15.4 µM at Glucocerebrosidase (GC) [3]. In series [4], the “shift of IC50 value” is listed as 2- to 10 fold.
Consider `O=c1ccc2nc3ccc(O[C@@H]4O[C@H](CO)[C@@H](O)[C@H](O)[C@H]4O)cc3oc-2c1` [Res-β-Glc, Resorufin β-D-glucopyranoside], for which, at Glucocerebrosidase (GC) [5], the Vmax amounted to 7.11 pmol/min. Moreover, the Km at Glucocerebrosidase (GC) [5] (setting [6]) stood at 33 µM.
In the case of `C[N+]1(C)CCN(c2ccccc2)CC1` [compound 6, 1,1-Dimethyl-4-phenyl-piperazinium iodide], at Glucocerebrosidase (GC) [1], it took 6.8 µM to reach half-maximal inhibition (IC50).
`N.N.[Cl][Pt][Cl]` [Cisplatin]: the “GC inhibitory activity on hit confirmation” value on Glucocerebrosidase (GC) [1] (neat samples of primary hits, "red" GC enzyme assay) was “inactive”.
